Test results taken from PubChem BioAssay AID1040 (The Scripps Research Institute Molecular Screening Center, 2008).
Out of some 200,000 compounds screened, about 2,000 (1%) were called active.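 The calls were made as follows: active = inhibition above the campaign mean inhibition of all tested compounds plus 3 SD (cut at about 20% in these data); inactive = the rest.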 For the sample, actives were picked, then their nearest neighbours and some compounds at random.

The molecules below were run against Neuropeptide Y receptor type 1 (Homo sapiens) (UniProt P25929) (assay: blockers of human neuropeptide Y Y1 receptor – cell-based, primary screen (AID 1040;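 also: 0% = DMSO wells given NPY plus isoproterenol and 100% = isoproterenol alone without NPY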)). Conditions: HEK293-CNG Y1 cells, membrane potential fluorescence; at 3.6 µM; hits give high values; NPY at EC95, then isoproterenol.
In short: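 Benchmarks – high control isoproterenol alone, low control NPY with isoproterenol · Material – HEK293 Y1/CNG channel cell line · Times – dye 3 h, compound 60 min room temperature, stimulation 45 min · Probe or stimulus – NPY (25 nM), isoproterenol (1 µM), Ro 20-1724 (25 µM) · Evaluation – % inhibition of NPY effect · Signal – fluorescence, membrane potential probe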

Sequence of Neuropeptide Y receptor type 1 (Homo sapiens) (P25929 whole entry, looked up): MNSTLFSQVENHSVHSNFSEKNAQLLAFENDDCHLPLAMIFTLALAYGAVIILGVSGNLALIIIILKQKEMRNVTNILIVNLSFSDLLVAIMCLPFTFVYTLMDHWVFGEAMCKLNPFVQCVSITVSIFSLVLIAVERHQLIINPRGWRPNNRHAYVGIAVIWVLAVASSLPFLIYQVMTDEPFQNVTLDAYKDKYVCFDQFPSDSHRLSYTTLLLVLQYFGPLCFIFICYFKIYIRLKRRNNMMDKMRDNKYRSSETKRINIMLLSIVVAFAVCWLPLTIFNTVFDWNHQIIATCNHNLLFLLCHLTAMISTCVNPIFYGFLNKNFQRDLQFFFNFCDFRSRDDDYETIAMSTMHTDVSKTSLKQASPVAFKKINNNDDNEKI

inhibition, active:
COc1ccc(-c2oc3ncn(Cc4ccco4)c(=N)c3c2-c2ccc(OC)cc2)cc1 31.4%, CCOC(=O)CSc1nc2c(sc(=S)n2CCc2ccccc2)c(=O)n1Cc1ccco1 34.8%, CC(Oc1ccc2ccccc2c1)C(=O)NNC(=S)NC(=O)c1ccco1 (stereo unspecified) 21.9%, O=C(NC(Nc1nc2ccc([N+](=O)[O-])cc2s1)(C(F)(F)F)C(F)(F)F)c1ccccc1 32.9%, CC(Nc1nc(N2CCCC2)nc2ccccc12)c1ccccc1 (stereo unspecified) 32.6%, O=C(/C=C/c1ccco1)Nc1cccc(-c2nc3ccccc3[nH]2)c1 20.3%, COc1ccc(C(=O)CSc2nnc(COc3ccccc3)n2Cc2ccco2)cc1 24.4%, CCCCNC(=O)c1onc(CSc2cccc(OC)c2)c1C(=O)O 28.4%

inhibition, inactive:
COc1ccccc1CNC(=O)c1cc(=O)c2ccccc2o1 -4.58%, CN1CCN(C(=O)/C(=C\c2cccs2)NC(=O)c2cccs2)CC1 -0.85%, Cc1cc(SCC(=O)c2ccccc2)nc(SCC(=O)c2ccccc2)n1 18.3%, CC1CN(CCOc2ccccc2[N+](=O)[O-])CC(C)O1 (stereo unspecified) -1.43%, Cc1ccc(OCC(=O)N/N=C\c2ccco2)c(C)c1 7.4%, COc1ccc(C(=O)NN2C(=O)C3C(c4ccccc4)C=CC(c4ccccc4)C3C2=O)cc1 (stereo unspecified) 11.3%, CCCc1[nH]nc2c1C(C1CC=CCC1)C(C#N)=C(N)O2 (stereo unspecified) -5.43%, CC(C)Cn1c(CN(Cc2ccccc2)Cc2ccccc2)nc2c1c(=O)n(C)c(=O)n2C 13.4%, CCOC(=O)N1CCN(C(=S)Nc2ccc(C)cc2C)CC1 3.77%, Cc1ccc(C)c(NC(=S)NCC(c2cccnc2)N2CCOCC2)c1 (stereo unspecified) 0.28%, Cc1cccc(-c2ncc(CN3CCC(CO)(CCCc4ccccc4)CC3)cn2)c1 4.93%, CCOc1ccc(C(CCc2ccccc2)NC(=O)c2ccc(OC)c(OC)c2)cc1OCC (stereo unspecified) -0.85%, CC(=O)Nc1ccc(/C(C)=N/NC(=O)CN(c2ccccc2Br)S(C)(=O)=O)cc1 -2.53%, CNC(=O)COC(=O)c1cc(-c2ccc(OC)cc2)nc2ccccc12 3.85%, O=C(Nc1ccncc1)c1cc(-c2ccccn2)nc2ccc(Br)cc12 -2.88%, O=C(Nc1cccc(Cl)c1)c1cc([N+](=O)[O-])ccc1N1CCN(CCO)CC1 0.17%, COCCCNC(=S)N(Cc1ccccc1)Cc1ccc(F)cc1 2.32%, CC(=O)N1CCN(S(=O)(=O)c2cccc(C(=O)NC3CCC(C)CC3)c2)CC1 (stereo unspecified) 1.65%, CCCOC(=O)c1[nH]c2c(c1C)C(=O)CC(c1cc(OC)c(OC)c(OC)c1)C2 (stereo unspecified) -8.2%, COC(=O)C1C(=O)NCC1c1ccc(C)cc1 (stereo unspecified) -2.75%, CCCOc1ccc(C(=O)NCCc2ccccc2)cc1 4.6%, Cc1ccc(OCC(=O)NC(C)c2ccccc2)c([N+](=O)[O-])n1 (stereo unspecified) 19.9%, COC(=O)c1ccc(C2C(Oc3ccccc3C)C(=O)N2CCc2ccc(OC)c(OC)c2)cc1 (stereo unspecified) 8.91%, CC(=O)c1cccc(CN2CCC(CO)(Cc3ccccc3)CC2)c1 2.21%, CC(C)CNC(=O)COC(=O)c1ccccc1OCC(=O)Nc1ccc(Br)cc1 3.51%, CC(=O)c1cnc(SCC(=O)O)nc1C -4%, O=S(=O)(NCc1ccccc1)c1ccc(S(=O)(=O)N2CCCC2)cc1 1%, O=c1c2ccccc2c(-c2ccccc2)nn1Cc1ccccc1 0.35%, O=C(Nc1cccc(Cl)c1)Nc1ccccc1NS(=O)(=O)c1cccs1 -7.2%, Cc1cnc(C(=O)OCC(=O)NCCCc2ccccc2)cn1 2.73%, O=C(Nc1ccccc1N1CCCCC1)c1cccc(F)c1 13.7%, Cc1cc(O)ccc1-c1cnc2ccccc2n1 -0.67%, CCOC(=O)/C(=N\Nc1ccccc1Cl)N(C)C1CCS(=O)(=O)C1 (stereo unspecified) -1.74%
